Activity calls are given as the source filed them. The rule behind the calls is not given here.
What was measured:
MDA-MB-231 [1] = assay: Cell cycle arrest in human MDA-MB-231 cells assessed as accumulation at G2 phase at 5 uM after 48 hrs using propidium iodide staining by flow cytometric analysis; format: functional, cell-based
Summary of the method: (§1)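 MDA-MB-231 cells were seeded at 4 × 10^5 per well and incubated overnight, then treated for 48 h. Cells were fixed overnight in 70% ethanol phosphate buffer and washed twice with PBS. They were treated with DNase-free RNase A (1 mg/mL) for 30 min, then stained with propidium iodide for 30 min in the dark at room temperature. DNA content was read by FACScan flow cytometry.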

MDA-MB-231 [2] = assay: Cell cycle arrest in human MDA-MB-231 cells assessed as accumulation at G1 phase at 1 uM after 48 hrs using propidium iodide staining by flow cytometric analysis; format: functional, cell-based; summary of the method: as §1
H22 = assay: Antitumor activity against mouse H22 cells xenografted in Kunming mouse assessed as reduction of pulmonary metastatic nodes in lungs at 90 mg/kg, po qd for 14 days; format: functional, organism-based; parameters: dose 90 mg/kg
[3] = biological target: 72 kDa type IV collagenase (Homo sapiens) (UniProt P08253); assay: Inhibition of MMP2
Mus musculus [4] = assay: Toxicity in mouse H22 cells xenografted Kunming mouse assessed as change in body weight at 90 mg/kg, po qd for 19 days; format: organism-based; parameters: dose 90 mg/kg, route oral; conditions: in vivo, 456 h
Mus musculus [5] = assay: Toxicity in mouse H22 cells xenografted Kunming mouse assessed as signs of organ toxicity at 90 mg/kg, po qd for 19 days; format: organism-based; parameters: dose 90 mg/kg, route oral; conditions: in vivo, 456 h
MDA-MB-231 [6] = assay: Antitumor activity against human MDA-MB-231 cells xenografted in BALB/c nu mouse assessed as tumor growth inhibition at 90 mg/kg, ip qd for 19 days relative to control; format: functional; conditions: route intraperitoneal; for inhibition in vivo at 90 mg/kg: Mus musculus, MDA-MB-231, ip, 456 h, read-out: TGI
[7] = biological target: Aminopeptidase N (Homo sapiens) (UniProt P15144); assay: Inhibition of aminopeptidase N
Mus musculus [8] = assay: Toxicity in human MDA-MB-231 cells xenografted BALB/c nu mouse assessed as change in body weight at 90 mg/kg, ip qd for 19 days; format: organism-based; parameters: dose 90 mg/kg, route intraperitoneal; conditions: in vivo, 456 h
Summary of the method: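 Female BALB/c-nu mice, 5–6 weeks old, bearing subcutaneous right-flank xenografts. Mice were randomized 6 per group at about 100 mm3 tumor size. Dosing was oral or intraperitoneal for 19 days; controls received an equal volume of PBS containing DMSO. Body weight was monitored regularly during treatment, and tumors were measured by caliper every three days.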

Chain of 72 kDa type IV collagenase (Homo sapiens) (P08253 110-660 limits assumed): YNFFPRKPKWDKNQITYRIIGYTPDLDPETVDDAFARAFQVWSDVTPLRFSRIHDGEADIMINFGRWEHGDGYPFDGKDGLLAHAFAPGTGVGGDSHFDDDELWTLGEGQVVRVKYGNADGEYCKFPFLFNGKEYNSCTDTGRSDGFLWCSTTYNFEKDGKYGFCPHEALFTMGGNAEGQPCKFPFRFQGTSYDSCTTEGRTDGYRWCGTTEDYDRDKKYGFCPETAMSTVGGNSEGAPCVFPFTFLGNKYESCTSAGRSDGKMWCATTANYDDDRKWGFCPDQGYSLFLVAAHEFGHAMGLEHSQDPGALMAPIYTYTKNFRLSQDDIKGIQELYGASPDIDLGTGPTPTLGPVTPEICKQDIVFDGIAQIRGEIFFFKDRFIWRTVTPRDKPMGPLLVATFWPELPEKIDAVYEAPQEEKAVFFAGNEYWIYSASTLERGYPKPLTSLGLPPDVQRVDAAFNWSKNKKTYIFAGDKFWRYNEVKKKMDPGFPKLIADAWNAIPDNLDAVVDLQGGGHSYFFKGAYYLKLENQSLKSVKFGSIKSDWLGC
Chain of Aminopeptidase N (Homo sapiens) (P15144 whole entry): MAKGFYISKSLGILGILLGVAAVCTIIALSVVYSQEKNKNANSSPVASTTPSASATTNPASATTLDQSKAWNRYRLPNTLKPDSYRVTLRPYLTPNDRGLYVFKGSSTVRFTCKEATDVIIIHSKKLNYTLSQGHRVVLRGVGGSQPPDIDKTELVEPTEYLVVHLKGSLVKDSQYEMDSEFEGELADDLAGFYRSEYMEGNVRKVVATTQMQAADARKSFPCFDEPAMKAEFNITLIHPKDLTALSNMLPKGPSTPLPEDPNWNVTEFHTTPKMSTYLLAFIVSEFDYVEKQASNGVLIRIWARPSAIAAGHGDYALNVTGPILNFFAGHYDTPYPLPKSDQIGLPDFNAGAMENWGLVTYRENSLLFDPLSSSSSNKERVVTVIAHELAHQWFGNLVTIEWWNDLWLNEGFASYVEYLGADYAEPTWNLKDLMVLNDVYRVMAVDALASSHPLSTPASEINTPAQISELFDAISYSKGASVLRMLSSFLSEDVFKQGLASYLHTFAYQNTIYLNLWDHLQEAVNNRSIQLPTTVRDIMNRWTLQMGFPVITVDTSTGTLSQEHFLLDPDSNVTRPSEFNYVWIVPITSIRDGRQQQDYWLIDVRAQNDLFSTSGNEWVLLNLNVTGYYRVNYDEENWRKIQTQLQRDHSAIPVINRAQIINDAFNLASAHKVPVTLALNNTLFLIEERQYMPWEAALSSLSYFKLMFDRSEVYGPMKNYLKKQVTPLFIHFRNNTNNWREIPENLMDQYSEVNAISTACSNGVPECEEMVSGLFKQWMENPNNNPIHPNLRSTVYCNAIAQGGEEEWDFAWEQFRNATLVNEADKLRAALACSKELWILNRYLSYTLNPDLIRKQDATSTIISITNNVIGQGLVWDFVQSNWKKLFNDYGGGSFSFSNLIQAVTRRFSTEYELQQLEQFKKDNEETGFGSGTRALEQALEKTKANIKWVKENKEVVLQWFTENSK

Structure (SMILES) | Activity (MDA-MB-231 [1]) | Activity (MDA-MB-231 [2]) | Activity (H22) | inhibition [3] | Activity (Mus musculus [4]) | Activity (Mus musculus [5]) | inhibition in vivo at 90 mg/kg (MDA-MB-231 [6]) [%] | T/C (MDA-MB-231 [6]) [%] | inhibition [7] | Activity (Mus musculus [8])
O=C(CCCCCCC(=O)Nc1ccccc1)NO | Active | Active | inactive | inactive | – | – | – | – | – | –
CC[C@H](C)[C@@H](CN1Cc2cc(OCC(=O)NO)ccc2C[C@H]1C(=O)Nc1ccc(OC)cc1)NC(=O)CC(C)(C)C | – | – | Active | inactive | Non-toxic | Non-toxic | -9 | 87 | Active | Non-toxic
CC[C@H](C)[C@@H](CN1Cc2cc(OCC(=O)NO)ccc2C[C@H]1C(=O)Nc1ccc(OC)cc1)NC(=O)OC(C)(C)C | – | – | Active | inactive | Non-toxic | Non-toxic | 55 | 47 | Active | Non-toxic
CC[C@H](C)[C@H](NC(=O)OC(C)(C)C)C(=O)N1Cc2cc(OCC(=O)NO)ccc2C[C@H]1C(=O)Nc1ccc(OC)cc1 | – | – | Active | inactive | Non-toxic | Non-toxic | 40 | 63 | Active | Non-toxic
